Experimental data: ChEMBL document CHEMBL1137629, “Antiproliferative effect of dihydroxyacetone on Trypanosoma brucei bloodstream forms: cell cycle progression, subcellular alterations, and cell death” (Antimicrob Agents Chemother, 2007)
Active and inactive are the calls of the source. The calls are words filed in the database; no cut-off is given here.

What was measured:
Trypanosoma brucei [1] = test: Induction of apoptosis-like programmed cell death in Trypanosoma brucei bloodstream form assessed as phosphatidylserine exposure in outer leaflet of plasma membrane at 1 mM after 24 hrs by V-Fluos staining staining; type: functional
Method in brief: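 After 24 h DHA exposure of axenic bloodstream-form T. brucei MITat 1.2 (EATRO 427; 37°C, 5% CO₂), cells were washed in HEPES buffer (10 mM, pH 7.4, 140 mM NaCl, 5 mM CaCl₂). They were then stained with annexin V-Fluos for 15 min at 4°C and analysed by flow cytometry.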

Trypanosoma brucei [2] = test: Effect on morphological changes in Trypanosoma brucei bloodstream form assessed as increase in cisternal and vesicular structures within cytosol at 3 mM after 24 hrs by transmission electron microscopy; type: functional, organism-based
Method in brief: (§1)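 Parasites exposed 24 h to 3 mM DHA. 10⁸ cells fixed 1 h at 4°C in 2% glutaraldehyde in 0.2 M sodium cacodylate with 0.12 M sucrose, held overnight in buffer, postfixed in 1.5% osmium tetroxide and stained with 0.5% uranyl acetate. Dehydrated in ethanol, cleared in propylene oxide, embedded in Agar 100. Sections stained with 5% uranyl acetate and 0.4% lead citrate for TEM. Rapamycin (5 μM) served as the autophagy positive control.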

Trypanosoma brucei [3] = test: Effect on cell cycle of Trypanosoma brucei bloodstream form assessed as induction of necrosis at 1 mM after 24 hrs using propidium iodide staining by FACS analysis; type: functional
Method in brief: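 Bloodstream forms exposed 24 h at 37°C, 5% CO₂. Cells at 2 × 10⁶/ml incubated 10 min with propidium iodide (5 μg/ml), and uptake read by flow cytometry as a measure of membrane integrity. Digitonin (6 μM) served as the necrosis positive control.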

Trypanosoma brucei [4] = test: Effect on morphological changes in Trypanosoma brucei bloodstream form assessed as dilation of mitochondrion membrane at 3 mM after 24 hrs by transmission electron microscopy; type: functional, organism-based; method in brief: as §1
Trypanosoma brucei [5] = test: Effect on morphological changes in Trypanosoma brucei bloodstream form assessed as increase in mitochondrion size at 3 mM after 24 hrs by transmission electron microscopy; type: functional, organism-based; method in brief: as §1
Trypanosoma brucei [6] = test: Effect on morphological changes in Trypanosoma brucei bloodstream form assessed as increase in cell size at 5 mM after 20 hrs by scanning electron microscopy; type: functional, organism-based
Method in brief: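 Cells grown 20 h with 5 mM DHA. Fixed and stained as for TEM (glutaraldehyde, osmium tetroxide, uranyl acetate), then dehydrated through 50, 75, 95 and 100% ethanol. Critical-point dried and gold-palladium sputter-coated for scanning electron microscopy.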

Trypanosoma brucei [7] = test: Induction of apoptosis-like programmed cell death in Trypanosoma brucei bloodstream form assessed as loss of mitochondrial-membrane potential at 4 mM after 24 hrs by TMRE staining; type: functional
Method in brief: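 T. brucei MITat 1.2 (EATRO 427) bloodstream forms were grown axenically at 37°C, 5% CO₂ and exposed to DHA for 24 h. Cells at 10⁶/ml were stained with 25 nM TMRE in culture medium for 30 min at 37°C and read at once by flow cytometry. Depolarization control: valinomycin 100 nM. Lower fluorescence signifies lost membrane potential.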

Trypanosoma brucei [8] = test: Induction of apoptosis-like programmed cell death in Trypanosoma brucei bloodstream form assessed as increase in intracellular reactive oxygen species production at 4 mM after 24 hrs by FACS analysis; type: functional
Method in brief: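 Bloodstream-form T. brucei MITat 1.2 (VSG 221, strain EATRO 427) were grown axenically at 37°C, 5% CO₂ and exposed to DHA for 24 h. Control and treated cells were then loaded with 10 μM dichlorofluorescein diacetate for 1 h at 37°C. Intracellular fluorescence intensity was read by flow cytometry.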

Trypanosoma brucei [9] = test: Effect on morphological changes in Trypanosoma brucei bloodstream form assessed as appearance of multiple folds in mitochondrion membrane at 3 mM after 24 hrs by transmission electron microscopy; type: functional, organism-based; method in brief: as §1

O=C(CO)CO [DIHYDROXYACETONE]
Activity (Trypanosoma brucei [1]): 6.3%
Activity (Trypanosoma brucei [2]): Active
Activity (Trypanosoma brucei [3]): 4%
Activity (Trypanosoma brucei [4]): Active
Activity (Trypanosoma brucei [5]): Active
Activity (Trypanosoma brucei [6]): inactive
Activity (Trypanosoma brucei [7]): 26.8%
Activity (Trypanosoma brucei [8]): 23.2%
Activity (Trypanosoma brucei [9]): Active
